Measurements published in PubChem BioAssay.
Inconclusive results are not listed.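 The calls were made as follows, unless noted: active = RAM network inhibition above 8.4% in each of two replicates, 3 SD over the compound average; inconclusive = above 8.4% inhibition in only one replicate; inactive = 8.4% inhibition or less in each replicate.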

Tests used:
[1] = OD615 S. cerevisiae growth inhibition, permissive medium, pilot counter-assay, permissive growth control for S. cerevisiae lifespan shortening project (AID 705;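 active = growth inhibition above 25% in both replicates, a cutoff set 3 SD above the mean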); conditions: OD615, 24 h, at 10 µM, hits give high values
Summary of the method: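 System: S. cerevisiae with engineered DeaD lifespan system. Medium: SC raffinose/galactose permissive medium. Doses: single compound dose of 10 µM, 0.25% DMSO final. Schedule: 24 h exposure, 30 °C. Measured by: OD615 turbidity read. Read-out: growth inhibition.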

[2] = Restrictive medium S. cerevisiae growth inhibition, OD615, pilot screen of yeast lifespan reduction project, restrictive growth control (AID 706;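 active = growth inhibition above a set limit, 3 SD over mean compound inhibition, in both replicates, cut at about 43% in these data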;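 also: modified DeaD lifespan yeast strain shifted to restrictive glucose medium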); conditions: OD615, 48 h, at 10 µM, hits give high values
Summary of the method: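 Assay system – genetically modified Saccharomyces cerevisiae, DeaD replicative lifespan assay strain · Medium – CSMM-D glucose medium · Doses – 10 µM compound, 0.25% DMSO · Times – 4 h pre-incubation, 48 h exposure at 30 °C · Signal – optical density at 615 nm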

[3] = viability gain of MRP-1-high H69AR cells under doxorubicin, pilot screen, MRP-1 activator project, CellTiter-Glo, duplicate (AID 807;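 active = viability increase at or above a cutoff of the median across tested compounds plus 3 SD, cut at about 8.5% in these data, passing the limit was not always enough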;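 also: compound pretreatment 18-22 h then 72 h combined with doxorubicin; 0% = doxorubicin alone and 100% = vehicle without doxorubicin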); conditions: H69AR viability with doxorubicin, CellTiter-Glo luminescence; at 10 µM; hits give high values
[4] = growth suppression of beta-catenin knockout HCT116, pilot screen, human colon tumor cells (AID 823;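 active = cell viability at or below a set limit in both duplicate runs, the limit being the all-compound median minus 4 SD, cut at about 23% in these data, passing the limit was not always enough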;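 also: 0% = wells killed by 20 µM Hyamine and 100% = untreated DMSO cell wells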); conditions: CellTiter-Glo, 60 h, at 10 µM, hits give low values
[5] = inhibitors of the yeast RAM network, pilot screen, dse1pr::URA3 reporter, 5-FOA selection (AID 869;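 active = inhibition over a set limit, the all-compound mean plus 3 SD, in both replicate runs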;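 also: 0% = DMSO wells with no growth and 100% = 10 µM 1-NA-PP1 with full growth; RAM network block rescues cells from 5-FOA so hits raise OD615 growth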); conditions: S. cerevisiae dse1pr::URA3 5-FOA growth, OD615, 2 d; at 10 µM; hits give high values; strain carries analog-sensitive mutant Cbk1 kinase
[6] = RAM signaling pathway blockade in yeast – S. cerevisiae, Pdr1DBD-CYC8 efflux-inhibited sensitized strain, primary screen (AID 1298);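 also: 0% = DMSO untreated cells without growth and 100% = 10 µM 1-NA-PP1 full growth; higher means more yeast growth rescued from 5-FOA killing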; conditions: S. cerevisiae cbk1-as DSE1-URA3 strain, 5-FOA growth OD615, 2 d; at 50 µM; hits give high values

S=c1nc(-c2ccccc2)n(CCN2CCOCC2)c2c1CCCC2
inactive: growth inhibition [1] -2.79% | growth inhibition [2] 19.1% | viability increase [3] -4.18% | viability [4] 92.6% | inhibition [5] 1.71% | RAM network inhibition [6] 6.76%

COc1ccc(NC(=O)C2CCC(C)(C(=O)O)C2(C)C)cc1 (stereo not given)
inactive: growth inhibition [1] 1% | growth inhibition [2] 3.7% | viability increase [3] -0.59% | viability [4] 96% | inhibition [5] 1.27% | RAM network inhibition [6] 3.75%

Cc1ccc(C)c(S(=O)(=O)Nc2ccccc2C(=O)Nc2cc(C)on2)c1
inactive: growth inhibition [1] -32.7% | growth inhibition [2] -4.75% | viability increase [3] -3.6% | viability [4] 77.3% | inhibition [5] 2.54% | RAM network inhibition [6] 6.23%

Cc1cc(Nc2nc3c(c(=O)n(C)c(=O)n3C)n2C)n(-c2ccc(Cl)cc2)n1
inactive: growth inhibition [1] 9.41% | growth inhibition [2] 3.67% | viability increase [3] -3.74% | viability [4] 92.7% | inhibition [5] 3.25% | RAM network inhibition [6] 3.85%

CSc1nc2c(c(=O)n1-c1ccccc1)SCC2
inactive: growth inhibition [1] -15.9% | growth inhibition [2] -8.25% | viability increase [3] -2.76% | viability [4] 98.3% | inhibition [5] 0.775% | RAM network inhibition [6] 0.21%

CCOC(=O)C1CCN(CCC(=O)Nc2cccc(Cl)c2C)CC1
inactive: growth inhibition [1] -11.2% | growth inhibition [2] -0.95% | viability increase [3] -2.59% | viability [4] 94.6% | inhibition [5] 1.46% | RAM network inhibition [6] 2.35%

CCN1CCN(C(=O)C2c3cc(OC)c(OC)cc3C(=O)N(C)C2c2ccc(SC)cc2)CC1 (stereo not given)
inactive: growth inhibition [1] -12.5% | growth inhibition [2] -4.19% | viability increase [3] -3.74% | viability [4] 92.3% | inhibition [5] 0.995% | RAM network inhibition [6] 2.33%

CC(C)n1c(CNC(=O)c2ccccc2)nc2ccccc21
inactive: growth inhibition [1] -18.1% | growth inhibition [2] 9.14% | viability increase [3] -3.11% | viability [4] 100% | inhibition [5] 2.63% | RAM network inhibition [6] 1.5%

C=CCn1c(CCNC(=O)C(C)(C)C)nc2ccccc21
inactive: growth inhibition [1] -10.5% | growth inhibition [2] 3.93% | viability increase [3] -1.82% | viability [4] 103% | inhibition [5] 1.94% | RAM network inhibition [6] 3.12%

O=C(O)CN1C(=O)Nc2ccc(Br)cc2C1c1ccccc1 (stereo not given)
inactive: growth inhibition [1] 0.155% | growth inhibition [2] -8.88% | viability increase [3] -2.28% | viability [4] 93.6% | inhibition [5] -0.025% | RAM network inhibition [6] 0.79%

O=C(NCc1ccc(N2CCCC2=O)cc1)c1cn(CCc2ccccc2)nn1
inactive: growth inhibition [1] -5.88% | growth inhibition [2] -13.3% | viability increase [3] 1.6% | viability [4] 95.1% | inhibition [5] 1.7% | RAM network inhibition [6] 7.58%

Nn1c(SCC(=O)NC2CCCCC2)nnc1-c1ccccc1
inactive: growth inhibition [1] -25.7% | growth inhibition [2] 8.66% | viability increase [3] -1.37% | viability [4] 98.8% | inhibition [5] 2.28% | RAM network inhibition [6] 4.63%

CSC(=NCCCN1CCOCC1)NS(=O)(=O)c1cccs1
inactive: growth inhibition [1] -13.8% | growth inhibition [2] -11.4% | viability increase [3] -1.56% | viability [4] 95.6% | inhibition [5] 1.51% | RAM network inhibition [6] 1.45%

Nc1ncnc2c1ncn2C1CCC(CO)C(O)C1 (stereo not given)
inactive: growth inhibition [1] 3.96% | growth inhibition [2] -0.275% | viability increase [3] -3.38% | viability [4] 107% | inhibition [5] 1.32% | RAM network inhibition [6] 3.68%

CCN(CC)S(=O)(=O)c1ccc(NC(=O)Cn2c(=O)oc3ccccc32)cc1
inactive: growth inhibition [1] -12.3% | growth inhibition [2] -11.6% | viability increase [3] -3.33% | viability [4] 96.7% | inhibition [5] 2.38% | RAM network inhibition [6] 5.71%

O=C(CN1C(=O)c2cccc3cccc1c23)N1CCN(c2ccc(F)cc2)CC1
inactive: growth inhibition [1] -26.6% | growth inhibition [2] -0.695% | viability increase [3] -2.42% | viability [4] 94.1% | inhibition [5] 2.49% | RAM network inhibition [6] 8.63%

O=C(CNC(=O)Cn1ccc2ccccc2c1=O)NCCCN1CCCCCC1
inactive: growth inhibition [1] -7.25% | growth inhibition [2] -1.09% | viability increase [3] -2.48% | viability [4] 91.2% | inhibition [5] -0.25% | RAM network inhibition [6] 4.42%

Cn1ccnc1SCC(=O)NC1CCCCC1
inactive: growth inhibition [1] -11.1% | growth inhibition [2] -7.09% | viability increase [3] -0.96% | viability [4] 100% | inhibition [5] 3.6% | RAM network inhibition [6] 1.87%

CCN1C(=S)SC(=O)C1=C1C=C(C)OC(C)=C1
inactive: growth inhibition [1] -11% | growth inhibition [2] 14.9% | viability increase [3] -3.02% | viability [4] 91.9% | inhibition [5] 2.55% | RAM network inhibition [6] 5.1%

COCC(=O)NC(C)c1nc2ccccc2[nH]1 (stereo not given)
inactive: growth inhibition [1] -27.6% | growth inhibition [2] -2.47% | viability increase [3] -1.7% | viability [4] 91.9% | inhibition [5] 0.975% | RAM network inhibition [6] 3.95%
